Only some compounds are listed: those with a hit (about 3% of all), similar ones and a draw of the others.
SENP8 block-1 – SENP8 protease inhibitors, primary screen, biochemical, luminescence; Sentrin-specific protease 8 (Homo sapiens), Q96LD8; purified SENP8, Z-RLRGG-aminoluciferin cleavage; inhibition, % at 10 µM; 330,000 compounds, 1.2% hits; in the data active = inhibition above about 50%
Target sequence (Q96LD8 whole entry, looked up): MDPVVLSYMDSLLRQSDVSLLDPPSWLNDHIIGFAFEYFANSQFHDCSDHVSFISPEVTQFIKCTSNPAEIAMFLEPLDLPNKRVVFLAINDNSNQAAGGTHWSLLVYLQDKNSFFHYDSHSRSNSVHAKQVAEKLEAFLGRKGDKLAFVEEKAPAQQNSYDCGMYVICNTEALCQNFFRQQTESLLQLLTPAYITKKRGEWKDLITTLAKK
SENP6 block – SENP6 protease inhibitors, primary screen, biochemical, luminescence, uHTS; 330,000 compounds, 1.8% hits; inhibition, % at 10 µM; Recombinant SENP6 catalytic domain, aminoluciferin luminescence; Sentrin-specific protease 6 (Homo sapiens), Q9GZR1;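 active = inhibition above about 50% at the single tested dose, limit read from the data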;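 note: plate controls were DMSO wells with enzyme for no effect and DMSO wells lacking enzyme for full effect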
UBC13 polyUb – UBC13 polyubiquitin chain formation inhibitors, primary screen, biochemical, TR-FRET, uHTS. AID 485273, 2010. 330,000 compounds, 0.47% hits. inhibition, % at 20 µM; in the data active = inhibition above about 45%, passing the limit was not always enough
Target sequence (P61088 whole entry, looked up): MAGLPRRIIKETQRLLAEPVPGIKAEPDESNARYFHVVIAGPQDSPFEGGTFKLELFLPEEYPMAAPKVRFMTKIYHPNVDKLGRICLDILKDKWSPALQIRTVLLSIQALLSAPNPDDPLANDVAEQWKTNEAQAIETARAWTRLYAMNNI
SENP8 block-2 – human SENP8 protease inhibitors, primary screen, biochemical, fluorescence, Nedd8 protein substrate, uHTS; Sentrin-specific protease 8 (Homo sapiens), Q96LD8; recombinant SENP8; inhibition, % at 20 µM; 360,000 compounds, 0.64% hits; AID 602440, 2012; in the data active = inhibition mostly above about 40%, no sharp cut-off; inactive = mostly below about 27%
SENP7 block – SENP7 protease inhibitors, primary screen, biochemical, luminescence, uHTS; Sentrin-specific protease 7 (Homo sapiens), Q9BQF6; recombinant SENP7, Z-RLRGG-aminoluciferin luminescence, 40 min; inhibition, % at 5 µM; 330,000 compounds, 1.5% hits;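 active = inhibition above about 50% at the single test dose, limit read from the data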;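 note: plate controls were DMSO with enzyme for no effect and no enzyme buffer wells for full effect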
Apaf-1 inh – inhibitors of human Apaf-1 apoptosome, primary screen, biochemical, DEVD-Rh110 fluorescence, uHTS | Apoptotic protease-activating factor 1 (Homo sapiens), O14727 | reconstituted apoptosome caspase-3 activity | inhibition, % at 20 µM | 330,000 compounds, 0.71% hits | AID 489030, 2010; active = inhibition of at least 40% at 20 µM;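 note: plate controls were DMSO wells for no effect and DEVD-CHO caspase inhibitor wells for full effect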
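Material: reconstituted apoptosome with Apaf-1, cytochrome c, caspase-9, procaspase-3, dATP / Buffer or medium: pH 7.5 Hepes buffer with CHAPS, BSA, DTT / Also added: cytochrome c with DEVD-Rh110 / Schedule: compound with Apaf-1, dATP, procaspase-3 30 min, then 50 min reaction, room temperature / Technique: rhodamine 110 fluorescence at Ex 480/Em 540 nm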
Casp3 counter – CASP3 inhibitor validation, counterassay for project on UBE2N polyubiquitination blockers, biochemical, one dose; shares compounds with UBC13 polyUb; Recombinant caspase-3, Caspase-Glo 3/7 luminescence, 60 min; inhibition, % at 20 µM; 1,400 compounds, 4% hits; AID 488856, 2010;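 active = mean inhibition across replicates above about 26%, limit read from the data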;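 note: plate controls were DMSO with caspase-3 for no effect and DMSO wells lacking enzyme for full effect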
UBC13 conf – UBC13 polyubiquitination inhibitors, single-point retest, confirmation, biochemical, TR-FRET, single concentration. 1,400 compounds, 68% hits. AID 488859, 2010. shares compounds with UBC13 polyUb. inhibition, % at 10 µM; in the data active = inhibition above about 45%
Numbers without * were called inactive; i = inactive; . = not tested or not shown.

SMILES	SENP8 block-1	SENP6 block	UBC13 polyUb	SENP8 block-2	SENP7 block	Apaf-1 inh	Casp3 counter	UBC13 conf
NCCCCc1ccc2ccc3cccc4ccc1c2c34	-8	-21	49*	-424	12	29	-1	85*
CN(CCNC(=O)C1CCN(c2ncnc3c2nc2n3CCCCC2)CC1)Cc1ccccc1	-7	-10	91*	-10	-5	-3	-1	106*
O=C(NCCCN1CCCC1)c1ccc2c(c1)N(Cc1ccccc1)CCS2	-1	-4	55*	-435	-3	-10	-2	69*
COc1ccc(-c2csc(NC(=O)c3ccc(C(C)(C)C)cc3)c2C(=O)O)cc1	-2	-8	-8	.	11	-1	.	.
c1ccc(Nc2nc(NCc3ccco3)c3ccccc3n2)cc1	14	17	48*	-490	-4	16	-1	76*
CC(C)(C)N1C(=O)c2ccccc2NC(=O)C1C(=O)NCCOc1ccccc1 (centres undefined)	.	.	.	12	.	.	.	.
CC(=O)Nc1ccc2c(c1)C(=O)N(c1cccc(C)c1)C2=O	-8	4	46*	3	2	-12	2	40
COc1ccc(CNC(=O)C2(CC3CC(c4ccccc4)=NO3)CCN(C(=O)OC(C)(C)C)CC2)cc1 (centres undefined)	-12	-21	77*	4	4	22	-4	-7
COc1ccccc1CNc1nc(Nc2ccccc2-n2cccn2)c2sccc2n1	.	.	.	i	.	.	.	.
O=[N+]([O-])c1ccc2c(c1)CO[C@@]21O[C@H](CCO)C[C@H](O)[C@H]1O	.	.	.	21	.	.	.	.
Cc1cc(C)cc(N(C(=O)c2snc(C(N)=O)c2N)C(C(=O)NCC2CCCO2)c2cccs2)c1 (centres undefined)	-3	-10	66*	-379	5	20	2	71*
Cc1nn(CC(=O)NCCCN2CCC(Cc3ccccc3)CC2)c(=O)c2cc(-c3ccccc3)nn12	10	-1	93*	15	1	16	2	112*
O=C(COC(=O)c1c[nH]c(=O)[nH]c1=O)Nc1cccc([N+](=O)[O-])c1	0	-26	66*	14	-15	-8	-3	76*
C(#CC1CCCC1)c1ccc2c(c1)COc1c3ccccc3nn1-2	26	44	4	5	2	19	.	.
CCOC(=O)CSc1nc(C(C)(C)C)cc(C(F)(F)F)c1C#N	-2	-12	47*	-28	3	12	1	33
CN1CCN(CCc2nc3cc(NC(=O)COc4ccc([N+](=O)[O-])cc4)ccc3n2C)CC1	5	11	1	14	-4	5	.	.
Cc1ccc(NC(=O)c2cc(-c3ccc(C)c(C)c3O)n[nH]2)cc1C	-11	1	-10	14	9	-1	.	.
CCNC(=O)c1ccccc1NC(=O)c1cccc(S(=O)(=O)N2CCC(C)CC2)c1	4	-18	67*	-99	1	5	-2	75*
NC(=O)CCCn1c(C(=O)c2cc(Cl)c(N)c(Cl)c2)c2ccc([N+](=O)[O-])cc2[n+]1[O-]	-2	-5	82*	20	-4	8	1	78*
CC1(C(=O)NS(=O)(=O)c2ccc(F)cc2F)CCN1C(=O)CC1CCCC1 (centres undefined)	.	.	.	10	.	.	.	.

Screens (PubChem)
